Screening results from PubChem BioAssay.
DTT redox prof: compounds producing H2O2 with reducing agent – biochemical, NIH compound library profiling, artefact control for MLSCN library redox annotation, primary screen | DTT-dependent redox cycling H2O2, phenol red/HRP absorbance; 100% = 100 µM peroxide control, 0% = buffer | activation, % at 10 µM | 0.03% of 200,000 active | AID 878, 2007;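 active = activation of at least 50% relative to the plate's high and low controls in the primary single-dose screen; inactive = activation below 50%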;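 note: compound incubated with DTT at 0.8 mM final as the reducing agent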
bCat nuc transl: modulators of beta-catenin nuclear translocation, primary screen, imaging, HeLa cells, immunofluorescence, high-content. AID 1665, 2009. 0.3% of 190,000 active. nuclear translocation activity, % at 5 µM;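 active = nuclear translocation activity above 50% at 5 µM, with a well cell count of 50 or more; inconclusive = wells under 50 cells across six images, flagged as toxic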;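 note: per-cell ratio of nuclear to cytoplasmic median beta-catenin stain intensity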
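Signal – beta-catenin immunofluorescence imaging with DAPI · Test system – human HeLa cell line · Dosing – 5 µM primary single dose, 0.1% DMSO, 0.02–20 µM confirmation series · Measure – % activation, nuclear-to-cytoplasmic median beta-catenin signal ratio per cell · Incubation – 24 h compound exposure at 37°C, 5% CO2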
MT stabilize HCS: microtubule stabilizers in HeLa cells, primary screen, imaging, high-content imaging; 0.83% of 200,000 active; % tubulin-high responders, % at 10 µM; AID 2205, 2009; HeLa tubulin immunostaining HCS, 24 h; share of cells brighter than vehicle mean+2SD;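 active = plate Z-score above 3 for both tubulin-high and condensed-nucleus cell shares, with cell loss under 80%, at 10 µM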;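 note: anti alpha tubulin signal scored within the nucleus-defined area of each cell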
ROMK primary: ROMK potassium channel modulators, primary screen, cell-based, thallium flux, MLSMR library; ATP-sensitive inward rectifier potassium channel 1 (Homo sapiens), P48048; Tet-inducible ROMK, thallium flux fluorescence; actives lie on both sides; 2% of 130,000 active; B-score at 10 µM; AID 1918, 2009;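 active = signal ratio slope over the read window, or its plate-corrected B-score, at least 3 SD from the plate mean, either direction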;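 note: B-score of the F/F0 ratio slope over 7 to 12 s after thallium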
KCC2 mod: KCC2 cotransporter modulators, thallium flux, primary screen, cell-based, HEK293 KCC2, FluoZin-2 fluorescence, MLSMR | Solute carrier family 12 member 5 (Homo sapiens), Q9H2X9 | KCC2 cells, thallium flux FluoZin-2 fluorescence | B-score of Tl+ flux slope (higher = more flux/activation; lower = inhibition) at 10 µM | 2.2% of 190,000 active | AID 1456, 2008;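 active = thallium flux slope and its plate-corrected score both differing from the plate sample mean at a set confidence after two filtering rounds, in either direction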;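 note: slope of fluorescence scaled to starting intensity during 10 to 20 s after thallium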
KCC2 sec1: KCC2 modulators in sodium-free buffer, confirmation, cell-based, HEK293 KCC2, thallium flux, secondary assay; shares compounds with KCC2 mod; FluoZin2 fluorescence; stronger effect = higher value; normalised thallium flux (F/F0 slope) at 10 µM; 15% of 3,700 active;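 active = thallium flux slope above the same plate's solvent-only control mean plus 3 SD; inconclusive = the two replicate wells disagree; inactive = no significant difference from solvent-only control wells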
KCC2 bumet counter: thallium flux persisting under bumetanide in KCC2 cells, confirmation, counter-screen for KCC2 modulator project, cell-based, HEK293 KCC2, FluoZin2, secondary assay 3; shares compounds with KCC2 mod; HEK293-KCC2 + bumetanide/ouabain; stronger effect = higher value; normalized thallium flux at 10 µM; 49% of 3,700 active; AID 1714, 2009;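 active = thallium entry rate above the same plate's blocked-transporter control wells by more than 3 SD; inconclusive = the two repeat wells disagree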;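 note: raw slope of fluorescence over initial fluorescence between 10 and 20 s after thallium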
KCC2 sec2: KCC2 modulators without ouabain present, confirmation, cell-based, HEK293 KCC2, thallium flux, FluoZin2, secondary assay 2; thallium flux FluoZin2 fluorescence; actives lie on both sides; F/F0 rise rate, 10–20 s post-thallium; normalized thallium flux at 10 µM; shares compounds with KCC2 mod; 23% of 3,700 active; AID 1715, 2009;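 active = thallium flux slope more than 3 SD above or below the plate's solvent-only control mean, mostly below; inconclusive = the two repeat wells disagreed; inactive = no significant shift from solvent-only controls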
HEK293 Tl flux: thallium flux modulation in parental HEK cells, confirmation, counter-screen for KCC2 modulator project, cell-based, counterscreen 1. shares compounds with KCC2 mod. 46% of 3,700 active. thallium flux rate (normalised fluorescence) at 10 µM. AID 1716, 2009. HEK293 parental cells, thallium flux FluoZin2, ouabain; baseline-ratio fluorescence slope, 10–20 s after thallium;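 active = thallium flux rate significantly above the same plate's solvent-only control wells, beyond their mean plus 3 SD; inconclusive = the two replicate wells gave conflicting results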
KCC2 retest ouab: KCC2 inhibitors and activators, ouabain retest, confirmation, HEK-KCC2 cells; shares compounds with KCC2 mod; HEK293-KCC2, thallium flux FluoZin2 fluorescence; bidirectional: low = inhibitor, high = activator; raw Tl+ flux slope (below DMSO = inhibition, above = activation) at 10 µM; 48% of 3,700 active; AID 1717, 2009;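 active = thallium flux slope beyond 3 SD from same-plate DMSO control mean in most replicates, usually higher, sometimes lower; inconclusive = repeat tests gave conflicting results; inactive = no significant difference from controls in most replicates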;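 note: slope of initial-normalized fluorescence between seconds 10 and 20 after thallium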
HEK293 Tl flux2: native HEK Tl+ uptake effects, second counter-screen – HEK cells, counterscreen 2, counter-screen for KCC2 modulator project, confirmation; shares compounds with KCC2 mod; HEK293 parental, thallium flux FluoZin-2 fluorescence slope; thallium flux slope at 10 µM; 33% of 3,700 active;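 active = thallium flux slope above the same plate's solvent-control mean plus 3 SD in both duplicate wells; inconclusive = duplicate wells that disagreed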;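 note: run without ouabain in cells lacking the KCC2 cotransporter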
Of the large screens only hits and unclear results are named; the others gave an inactive call (follow-up assays come after a bar, where shown). Most compounds without a hit are left out; they make up all but 3.7% or so of the library.

O=C1CCc2ccc(NC(=O)C3CC3)cc2N1	none
S=c1nc(-c2ccccc2)n(CCCN2CCOCC2)c2c1CCCC2	KCC2 mod 12 (no result: ROMK primary) | KCC2 sec1 0.018 | KCC2 bumet counter 0.024 | KCC2 sec2 inactive | HEK293 Tl flux 0.026 | KCC2 retest ouab 0.037 | HEK293 Tl flux2 inconclusive
CC(C)Cn1c(-c2ccc(Br)cc2)c[nH]c1=S	KCC2 mod 22 | KCC2 sec1 inactive | KCC2 bumet counter 0.028 | KCC2 sec2 inconclusive | HEK293 Tl flux 0.025 | KCC2 retest ouab 0.029 | HEK293 Tl flux2 0.025
O=C(N/N=C/c1ccc([N+](=O)[O-])o1)c1cc(-c2cccc(Br)c2)nc2ccccc12	none (no result: ROMK primary)
COc1ccccc1NC(=O)COC(=O)c1ccccc1C(=O)N1CCN(c2ccccc2)CC1	none (no result: KCC2 mod)
C=CCN(CC=C)C(=S)NC(=O)c1ccc(OC)cc1	KCC2 mod 71 | KCC2 sec1 0.053 | KCC2 bumet counter 0.12 | KCC2 sec2 0.09 | HEK293 Tl flux 0.099 | KCC2 retest ouab 0.093 | HEK293 Tl flux2 0.096
Cc1ccc(/C=C/C(=O)c2ccccc(=O)c2O)c(C)c1	KCC2 mod 68 | KCC2 sec1 0.013 | KCC2 bumet counter 0.088 | KCC2 sec2 0.04 | HEK293 Tl flux 0.056 | KCC2 retest ouab 0.073 | HEK293 Tl flux2 0.02
O=C(c1cc2ccccc2oc1=O)N(c1ccc(Cl)cc1)C1C=CS(=O)(=O)C1 (configuration not stated)	none
S=C(Nc1ccccc1)Nc1ccc(Cl)cn1	KCC2 mod 5.8 (no result: ROMK primary) | KCC2 sec1 inactive | KCC2 bumet counter 0.017 | KCC2 sec2 inactive | HEK293 Tl flux 0.01 | KCC2 retest ouab inactive | HEK293 Tl flux2 inactive
CC(=O)c1cc(CN2CCN(Cc3ccccc3)C(CCO)C2)cs1 (configuration not stated)	none (no result: KCC2 mod)
COc1ccc(OC)c(NC(=O)C(=O)NNC(=O)C23CC4CC(CC(C4)C2)C3)c1	KCC2 mod 135 (no result: DTT redox prof, MT stabilize HCS, ROMK primary) | KCC2 sec1 0.0443 | KCC2 bumet counter 0.115 | KCC2 sec2 0.0708 | HEK293 Tl flux 0.1 | KCC2 retest ouab 0.0813 | HEK293 Tl flux2 0.045
CCOC(=O)Cc1csc(NC(=O)c2cc3c(s2)CCCC3)n1	none (no result: bCat nuc transl)
Fc1ccc(-n2c(-c3ccc4ccccc4n3)n[nH]c2=S)cc1Cl	KCC2 mod 25.8 | KCC2 sec1 inactive | KCC2 bumet counter 0.0234 | KCC2 sec2 0.0418 | HEK293 Tl flux 0.0311 | KCC2 retest ouab 0.0404 | HEK293 Tl flux2 0.0187
S=C1NC2(CCCCC2)N=C1c1ccccc1	KCC2 mod 4.7 | KCC2 sec1 inactive | KCC2 bumet counter 0.03 | KCC2 sec2 inactive | HEK293 Tl flux 0.012 | KCC2 retest ouab inconclusive | HEK293 Tl flux2 0.012
Cc1nc2c(cnn2-c2ccccc2Cl)c(=O)n1-c1ccc(N2CCC(C)CC2)cc1	none (no result: bCat nuc transl, KCC2 mod) | KCC2 sec1 inactive | KCC2 bumet counter inactive | KCC2 sec2 inactive | HEK293 Tl flux inactive | KCC2 retest ouab inactive | HEK293 Tl flux2 inactive
CC(C)c1nc(C(=O)N2CCCC(CCC(=O)N(C)CCc3ccccn3)C2)cs1 (configuration not stated)	none (no result: KCC2 mod)
CCOCCCn1c(=S)[nH]c2ncccc2c1=O	KCC2 mod 5.27 (no result: ROMK primary) | KCC2 sec1 inactive | KCC2 bumet counter 0.0173 | KCC2 sec2 inactive | HEK293 Tl flux 0.0178 | KCC2 retest ouab inconclusive | HEK293 Tl flux2 0.021
CCOCCn1c(N2CCN(c3ccc(OC)cc3)CC2)nc2c1c(=O)n(C)c(=O)n2C	none (no result: ROMK primary)
CC1Cc2ccccc2N1C(=O)/C=C/c1cccc(F)c1 (configuration not stated)	KCC2 mod -4.39 | KCC2 sec1 inactive | KCC2 bumet counter inactive | KCC2 sec2 0.0234 | HEK293 Tl flux inactive | KCC2 retest ouab 0.0149 | HEK293 Tl flux2 inactive
CCOc1ccc2nc(NC(=O)CSc3nc(-c4ccccc4)c(C#N)c(=O)[nH]3)sc2c1	KCC2 mod -3.21 | KCC2 sec1 inactive | KCC2 bumet counter inconclusive | KCC2 sec2 inactive | HEK293 Tl flux 0.0053 | KCC2 retest ouab inactive | HEK293 Tl flux2 inactive
CCOC(=O)c1c(NC(=O)CC2SC(N)=NC2=O)sc2c1CCCC2 (configuration not stated)	KCC2 mod -3.78 (no result: ROMK primary) | KCC2 sec1 inactive | KCC2 bumet counter inactive | KCC2 sec2 inactive | HEK293 Tl flux inconclusive | KCC2 retest ouab inactive | HEK293 Tl flux2 inactive
Cc1nn(C)c(C)c1S(=O)(=O)N1CCC(CO)(CC2CCCCO2)CC1 (configuration not stated)	none
S=c1[nH]nc(-c2ccncc2)n1/N=C/c1cccc(Cl)c1	none (no result: DTT redox prof, MT stabilize HCS)
COc1ccc(Cl)cc1N(C(C)C(=O)NC1CCCC1)S(C)(=O)=O (configuration not stated)	none
CC(=O)NC(=S)NNC(=O)COc1ccc(Br)cc1	none
O=C(CSc1ncnc2sc(-c3ccccc3)cc12)NC1CCS(=O)(=O)C1 (configuration not stated)	none
CCOC(=O)Cn1nc(C)c2c1CCCC2=O	none (no result: ROMK primary)
CC(C)Sc1nnc([C@H](Cc2c[nH]c3ccccc23)NC(=O)OC(C)(C)C)o1	KCC2 mod -6.29 | KCC2 sec1 inactive | KCC2 bumet counter inactive | KCC2 sec2 0.028 | HEK293 Tl flux inconclusive | KCC2 retest ouab 0.0126 | HEK293 Tl flux2 inactive
O=C(NC(=S)NNC(=O)[C@H]1C[C@@H]1c1ccccc1)c1cccc(F)c1	KCC2 mod 67 (no result: DTT redox prof, MT stabilize HCS, ROMK primary) | KCC2 sec1 inactive | KCC2 bumet counter 0.086 | KCC2 sec2 0.06 | HEK293 Tl flux 0.061 | KCC2 retest ouab 0.067 | HEK293 Tl flux2 0.05
